Measurements: ChEMBL document CHEMBL4251675, “Saroclides A and B, Cyclic Depsipeptides from the Mangrove-Derived Fungus Sarocladium kiliense HDN11-112” (J Nat Prod, 2018)
The source made the active and inactive calls. No cut-off for these calls is given here.

What was measured:
Bacillus subtilis = test: Antibacterial activity against Bacillus subtilis after 20 hrs by double dilution method; type: functional, organism-based
In short: (§1)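 Broth doubling-dilution assay against E. coli, S. aureus, C. albicans and B. subtilis, with chloramphenicol as positive control.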

Candida albicans = test: Antifungal activity against Candida albicans by double dilution method; type: functional, organism-based; in short: as §1
HEK293 = test: Cytotoxicity against human HEK293 cells; type: functional, cell-based
In short: (§2)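 HeLa, BEL-7402, HEK-293, HCT-116 and A549 lines tested by MTT or SRB method, with doxorubicin as positive control.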

HeLa = test: Cytotoxicity against human HeLa cells; type: functional, cell-based; in short: as §2
Staphylococcus aureus = test: Antibacterial activity against Staphylococcus aureus after 20 hrs by double dilution method; type: functional, organism-based; in short: as §1
Escherichia coli = test: Antibacterial activity against Escherichia coli after 20 hrs by double dilution method; type: functional, organism-based; in short: as §1
A549 = test: Cytotoxicity against human A549 cells; type: functional, cell-based; in short: as §2
Bel-7402 = test: Cytotoxicity against human Bel7402 cells; type: functional, cell-based; in short: as §2
HCT-116 = test: Cytotoxicity against human HCT116 cells; type: functional, cell-based; in short: as §2
HepG2 [1] = test: Lipid lowering activity in human HepG2 cells assessed as reduction in oleic acid-induced intracellular cholesterol level at 2.5 to 10 uM after 24 hrs […]; type: functional, cell-based
In short: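 HepG2 at 90% confluence treated 24 h with compound (2.5, 5.0, 10.0 μM) or simvastatin 10 μM in high-glucose DMEM containing 100 μM oleic acid. Blank was serum-free DMEM, OA-only as negative control. Intracellular total cholesterol and triglyceride measured with commercial kits per manufacturer. Means ± SEM of at least three experiments.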

HepG2 [2] = test: Lipid lowering activity in human HepG2 cells assessed as reduction in oleic acid-induced triglyceride level at 2.5 to 10 uM after 24 hrs by oil red O staining based spectrophotometric method; type: functional, cell-based
HepG2 [3] = test: Cytotoxicity against human HepG2 cells assessed as reduction in cell viability at 20 uM after 20 hrs by MTT assay; type: cell-based; conditions: hepg2, 20 h
In short: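 HepG2 grown in high-glucose DMEM with 10% FBS at 37 °C, 5% CO2. Once confluent, incubated 20 h with compound. Medium then replaced with fresh medium containing 10% sterile-filtered MTT for 4 h. Formazan dissolved in isopropanol, absorbance read at 570 nm with 630 nm reference. Viability expressed as % of blank wells. Means ± SEM of at least three experiments.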

HepG2 [4] = test: Lipid lowering activity in human HepG2 cells assessed as reduction in oleic acid-induced lipid accumulation at 2.5 to 10 uM after 24 hrs by oil red O staining based spectrophotometric method; type: functional, cell-based
In short: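 HepG2 in high-glucose DMEM/10% FBS at 37 °C, 5% CO2, grown to 90% confluence. Treated 24 h with compound (2.5, 5.0, 10.0 μM) or simvastatin 10 μM in high-glucose DMEM plus 100 μM oleic acid. Blank was serum-free DMEM alone, negative control OA alone. Neutral lipid by oil-red O staining, read spectrophotometrically at 358 nm. Means ± SEM, ≥3 experiments.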

| Structure (SMILES) | Activity (Bacillus subtilis) | Activity (Candida albicans) | Activity (HEK293) | Activity (HeLa) | Activity (Staphylococcus aureus) | Activity (Escherichia coli) | Activity (A549) | Activity (Bel-7402) | Activity (HCT-116) | Activity (HepG2 [1]) | Activity (HepG2 [2]) | Activity (HepG2 [3]) | Activity (HepG2 [4]) |
| --- | --- | --- | --- | --- | --- | --- | --- | --- | --- | --- | --- | --- | --- |
| CCC[C@@H]1C/C=C(\C)C(=O)CC(=O)N[C@H](Cc2ccccc2)C(=O)N2CCC[C@@H]2C(=O)O1 | inactive | inactive | inactive | inactive | inactive | inactive | inactive | inactive | inactive |  |  |  |  |
| CCC[C@@H]1C/C=C(\C)C(=O)CC(=O)N[C@H](Cc2ccccc2)C(=O)N2CCC[C@H]2C(=O)O1 | inactive | inactive | inactive | inactive | inactive | inactive | inactive | inactive | inactive | Active | Active | Non-Toxic | Active |
